According to article PMC6440678 (Clinical and Translational Science, 2018):

Columns and labels:
[1] = system: patients with stable sickle cell disease; experiment: Safety and tolerability, phase Ib study; type: in vivo, human
[2] = Plasma pharmacokinetics of PF‐04447943, phase Ib study; type: in vivo, human; details: for AUC0−12 (dn) / Cmax (dn): dose normalized to 1 mg; for AUC0−12 (dn) / Cmax (dn) / Cmax: geometric mean (geometric %CV); for Tmax / Cmax / AUC(0-t): human, plasma; for Tmax / Cmax: oral; for AUC(0-t): po
[3] = system: neutrophil‐platelet and monocyte‐platelet aggregates; experiment: Leukocyte‐platelet aggregates by flow cytometry in SCD patients; type: in vivo, human; details: day 29, 25 mg twice daily
Procedure, shortened: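 Citrated whole blood was taken before dosing on days 1, 2, 7, 14, 21 and 29 and at baseline. Within 30 min it was mixed with FacsLysing solution and refrigerated, then spun 5 min at 500 g. Cells were resuspended in HEPES/NaCl/0.5% BSA, pH 7.4, and stained with PC5-anti-CD14 plus PE-CD42a or isotype. Flow cytometry reported aggregates as % cells and size as CD42a MFI. Day-29 percent change was estimated by repeated-measures model, with Holm-Bonferroni-adjusted P.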

HbF and Hb levels = experiment: Hematology; type: in vivo, human; details: day 29, 5‐mg or 25‐mg twice‐daily groups
Procedure, shortened: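 Stable SCD patients randomized 3:1 active:placebo to oral test compound 5 mg or 25 mg or placebo, twice daily ~12 h apart with water for 29 (+1) days. HbF (%) was measured centrally at baseline and before dosing on day 29. Baseline HbF was classed low (<10%) or high (≥10%), split at the sample median.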

plasma cGMP = experiment: Plasma cGMP levels in SCD patients; type: in vivo, human; details: PF‐04447943 treatment, current study (data not shown)
Townes SCD mice = details: PF‐04447943 alone, pretreatment; cited from earlier work
[4] = system: cGMP in mouse brain tissue; details: systemic administration; cited from earlier work
[5] = system: cGMP in cerebral spinal fluid; details: systemic administration; cited from earlier work
Berkeley SCD mouse model = details: administered after a challenge; cited from earlier work
[6] = system: hospitalized patients with SCD and VOC; details: randomized, placebo‐controlled; cited from earlier work
[7] = 5 mg twice daily, % of patients

For C[C@@H]1CN(Cc2ncccn2)C[C@H]1c1nc2c(cnn2C2CCOCC2)c(=O)[nH]1 [PF‐04447943, 6‐[(3S,4S)‐4‐methyl‐1‐(pyrimidin‐2‐ylmethyl)pyrrolidin‐3‐yl]‐1‐(tetrahydro‐2H‐pyran‐4‐yl)‐1,5‐dihydro‐4H‐pyrazolo[3,4‐d]pyrimidin‐4‐one], the “patients who experienced sickle cell pain crisis” value ([1]; 5 mg twice daily) was 14%, the “treatment‐related AE: dizziness” value [1, 7] was 0% and the “treatment‐related AE: fatigue” value [1, 7] was 0%. The “treatment‐related AE: headache” value ([1]; 5 mg twice daily, up to 29 days, % of patients) was 0%, the “patients who experienced sickle cell pain crisis” value ([1]; 25 mg twice daily) was 13% and the “treatment‐related AE: dizziness” value ([1]; 25 mg twice daily, % of patients) was 13%. The “deaths during the study” value ([1]; 5 and 25 mg twice daily) was “No deaths occurred”, the tolerability ([1]; 5 and 25 mg twice daily, 29‐day treatment period) was “well tolerated” and the “dose proportionality of plasma exposure (AUC0‐12, Cmax)” value ([2]; 5 and 25 mg, day 1) was “dose proportional”. For the same compound, the “AUC0−12 (dn)” value ([2]; day 1, 5 mg) was 48 (35) ng·h/mL/mg, the “Cmax (dn)” value ([2]; day 1, 5 mg) was 9.2 (39) ng/mL/mg and the “AUC0−12 (dn)” value ([2]; day 1, 25 mg) was 47 (29) ng·h/mL/mg. For the same compound, the “Cmax (dn)” value ([2]; day 1, 25 mg) was 9.9 (31) ng/mL/mg, the Tmax ([2]; 5 mg) was 1.9 h and the Cmax ([2]; 5 mg, day 1, 5 mg) was 0.0458 µg/mL. It also gave a Tmax ([2]; 25 mg) of 1 h, a Cmax ([2]; 25 mg, day 1, 25 mg) of 0.248 µg/mL and an AUC(0-t) ([2]; 5 mg) of 0.242 µg·h/mL. The AUC(0-t) ([2]; 25 mg) was 1.17 µg·h/mL, the “reduction from baseline in size of neutrophil‐platelet aggregates” value ([3]; adjusted P = 0.018) was 34% and the “reduction from baseline in number of circulating monocyte‐platelet aggregates” value ([3]; adjusted P = 0.025) was 52%. For the same compound, the “reduction from baseline in number of neutrophil‐platelet aggregates” value ([3]; adjusted P = 0.095) was 46%, the “reduction from baseline in size of circulating monocyte‐platelet aggregates” value ([3]; adjusted P = 0.140) was 36% and the “change in HbF level” value (HbF and Hb levels) was “No significant changes”. For the same compound, the “change in plasma cGMP levels” value (plasma cGMP) was “no significant changes”, the “number of neutrophil‐platelet aggregates” value (Townes SCD mice) was “decrease in neutrophil‐platelet aggregates” and the “cGMP in mouse brain tissue” value [4] was “accumulation of cGMP in mouse brain tissue”. The “cGMP in cerebral spinal fluid in the rat” value [5] was “dose‐dependent increases”.

For C[C@@H]1O[C@@H](O[C@@H]2[C@@H](NC(=O)c3cc(=O)[nH]c(=O)[nH]3)C[C@@H](C(=O)NCCNC(=O)COCCOCC(=O)Nc3cc(S(=O)(=O)O)cc4cc(S(=O)(=O)O)cc(S(=O)(=O)O)c34)C[C@H]2O[C@@H]2O[C@H](CO)[C@H](O)[C@H](O[C@@H](CC3CCCCC3)C(=O)O)[C@H]2OC(=O)c2ccccc2)[C@@H](O)[C@H](O)[C@@H]1O [rivipansel], the leukocyte adhesion (Berkeley SCD mouse model) is listed as “reduced leukocyte adhesion” and the “time to VOC resolution, length of stay, parenteral opioid requirement” value [6] is listed as “trends toward improved”.
